Data taken from ChEMBL document CHEMBL1140495, “Neutral 5-substituted 4-anilinoquinazolines as potent, orally active inhibitors of erbB2 receptor tyrosine kinase” (Bioorg Med Chem Lett, 2007).
Values belong to the compound of their own block, whether it stands above or below them. Activity calls are given as the source filed them. The calls are words filed in the database; no cut-off is given here.

Experiments:
[1] = biological target: Epidermal growth factor receptor (Homo sapiens, UniProt P00533)
[2] = biological target: T1, Receptor tyrosine-protein kinase erbB-2 (Homo sapiens, UniProt P04626); assay: Inhibition of Erb2 autophosphorylation by cellular clone 24 assay; format: functional
[3] = Lipophilicity, log D of the compound; format: physicochemical; settings: octanol/water
[4] = biological target: T1, Receptor tyrosine-protein kinase erbB-2; assay: Inhibition of ErbB2 kinase
Mus musculus [5] = assay: AUC (0 to 24 hrs) in Alderley Park mouse at 5 mg/kg, po; format: ADME, organism-based, Plasma; design: time < 24 hr, dose 5 mg/kg, route oral; settings: in vivo
Procedure, shortened: (§1)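 Pharmacokinetics after intravenous dosing at 2 mg/kg and oral dosing at 5 mg/kg in immunocompetent female Alderley Park mice and in female Alderley Park rats. Male Alderley Park beagles received 50 mg iv and 250 mg p.o.; dog figures are means. AUC is AUC0-24 taken from the oral dose.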

[6] = Antiproliferative activity against BT474C cells; format: functional, cell-based; settings: Homo sapiens
Mus musculus [7] = assay: Inhibition of erbB2 phosphorylation in human BT474C cells xenografted mouse at 50 mg/kg, po
[8] = biological target: Proto-oncogene tyrosine-protein kinase Src (Homo sapiens, UniProt P12931); assay: Inhibition of Src
Mus musculus [9] = assay: AUC in mouse at 50 mg/kg, po; format: ADME, organism-based, Plasma; design: dose 50 mg/kg, route oral; settings: in vivo
Procedure, shortened: (§2)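 Female mice were given a single oral dose of 50 mg/kg without ABT. Total plasma concentration was measured at 2, 4, 6, 16 and 24 h, and AUC was derived.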

[10] = Plasma concentration in mouse at 50 mg/kg, po after 2 hrs; format: ADME, organism-based; design: dose 50 mg/kg, route oral
Procedure, shortened: as §2

[11] = biological target: Vascular endothelial growth factor receptor 2 (Homo sapiens, UniProt P35968); assay: Inhibition of Kdr
[12] = Plasma concentration in mouse at 50 mg/kg, po in presence of 1-aminobenzotriazole after 4 hrs; format: ADME, organism-based; design: dose 50 mg/kg, route oral
[13] = Volume of distribution at steady state in Alderley Park Beagle dog at 50 mg/kg, iv and […], po; format: ADME, organism-based, Canis lupus familiaris; settings: in vivo, read-out: Vdss
Procedure, shortened: as §1

Mus musculus [14] = assay: Inhibition of phospho-EGFR in LoVo cells xenografted mouse at 50 mg/kg, po bid; format: functional, organism-based; design: dose 50 mg/kg
Procedure, shortened: (§3)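 LoVo xenografts in mice were dosed orally at 50 mg/kg b.i.d. Tumour growth and tumour phospho-EGFR were assessed.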

[15] = Volume of distribution at steady state in Alderley Park mouse at 2 mg/kg, iv and 5 mg/kg, po; format: ADME, organism-based; settings: in vivo, read-out: Vdss
Procedure, shortened: as §1

[16] = Plasma concentration in mouse at 50 mg/kg, po in presence of 1-aminobenzotriazole after 6 hrs; format: ADME, organism-based; design: dose 50 mg/kg, route oral
BT474C [17] = assay: Antitumor activity against human BT474C cells xenografted mouse at 50 mg/kg, po qd for 21 days; format: functional, organism-based; design: dose 50 mg/kg
Canis familiaris [18] = assay: AUC (0 to 24 hrs) in Alderley Park Beagle dog at […], po; format: ADME, organism-based, Canis lupus familiaris, Plasma; design: time < 24 hr, route oral; settings: in vivo
Procedure, shortened: as §1

[19] = Bioavailability in Alderley Park rat at 2 mg/kg, iv and 5 mg/kg, po; format: ADME, organism-based; settings: in vivo
Procedure, shortened: as §1

[20] = Clearance in Alderley Park rat at 2 mg/kg, iv and 5 mg/kg, po; format: ADME, organism-based; settings: in vivo
Procedure, shortened: as §1

[21] = Plasma concentration in mouse at 50 mg/kg, po in presence of 1-aminobenzotriazole after 24 hrs; format: ADME, organism-based; design: dose 50 mg/kg, route oral
Mus musculus [22] = assay: Bioavailability in Alderley Park mouse at 2 mg/kg, iv and 5 mg/kg, po; format: ADME, organism-based; settings: in vivo
Procedure, shortened: as §1

BT474C [23] = assay: Antitumor activity against human BT474C cells xenografted mouse at 50 mg/kg, po bid for 21 days; format: functional, organism-based; design: dose 50 mg/kg
LoVo [24] = assay: Growth inhibition of LoVo cells xenografted in rat at 300 mg/kg, po qd; settings: Homo sapiens
[25] = AUC (0 to 24 hrs) in Alderley Park rat at 5 mg/kg, po; format: ADME, organism-based; design: time < 24 hr, dose 5 mg/kg, route oral; settings: plasma
Procedure, shortened: as §1

KB [26] = assay: Antiproliferative activity against human KB cells
Canis familiaris [27] = assay: Bioavailability in Alderley Park Beagle dog at 50 mg/kg, iv and […], po; format: ADME, organism-based, Canis lupus familiaris; settings: in vivo
Procedure, shortened: as §1

Rattus norvegicus = assay: Inhibition of phospho-EGFR in LoVo cells xenografted rat at 300 mg/kg, po qd
KB [28] = assay: Effect on growth of human KB cells
[29] = Plasma concentration in mouse at 50 mg/kg, po in presence of 1-aminobenzotriazole after 2 hrs; format: ADME, organism-based; design: dose 50 mg/kg, route oral
LoVo [30] = assay: Growth inhibition of LoVo cells xenografted in mouse at 50 mg/kg, po bid; format: functional, organism-based; design: dose 50 mg/kg; settings: Homo sapiens
Procedure, shortened: as §3

[31] = Plasma concentration in mouse at 50 mg/kg, po in presence of 1-aminobenzotriazole after 16 hrs; format: ADME, organism-based; design: dose 50 mg/kg, route oral
[32] = Volume of distribution at steady state in Alderley Park rat at 2 mg/kg, iv and 5 mg/kg, po; format: ADME, organism-based; settings: in vivo, read-out: Vdss
Procedure, shortened: as §1

Mus musculus [33] = assay: Inhibition of erbB2 phosphorylation in human BT474C cells xenografted mouse at 50 mg/kg, po bid for 21 days; format: functional; settings: 504 h
[34] = AUC in mouse at 50 mg/kg, po in presence of 1-aminobenzotriazole; format: ADME, organism-based; design: dose 50 mg/kg, route oral; settings: plasma
Phospholipidosis = assay: In vivo phospholipidosis in rat after 14 days at 600 mg/kg dose q.d.; format: ADME, organism-based; design: dose 600 mg/kg; settings: 336 h
Procedure, shortened: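 Rat toxicology study lasting 14 days with once-daily dosing at up to 600 mg/kg, examined for phospholipidosis.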

Chain of Epidermal growth factor receptor (P00533 whole entry): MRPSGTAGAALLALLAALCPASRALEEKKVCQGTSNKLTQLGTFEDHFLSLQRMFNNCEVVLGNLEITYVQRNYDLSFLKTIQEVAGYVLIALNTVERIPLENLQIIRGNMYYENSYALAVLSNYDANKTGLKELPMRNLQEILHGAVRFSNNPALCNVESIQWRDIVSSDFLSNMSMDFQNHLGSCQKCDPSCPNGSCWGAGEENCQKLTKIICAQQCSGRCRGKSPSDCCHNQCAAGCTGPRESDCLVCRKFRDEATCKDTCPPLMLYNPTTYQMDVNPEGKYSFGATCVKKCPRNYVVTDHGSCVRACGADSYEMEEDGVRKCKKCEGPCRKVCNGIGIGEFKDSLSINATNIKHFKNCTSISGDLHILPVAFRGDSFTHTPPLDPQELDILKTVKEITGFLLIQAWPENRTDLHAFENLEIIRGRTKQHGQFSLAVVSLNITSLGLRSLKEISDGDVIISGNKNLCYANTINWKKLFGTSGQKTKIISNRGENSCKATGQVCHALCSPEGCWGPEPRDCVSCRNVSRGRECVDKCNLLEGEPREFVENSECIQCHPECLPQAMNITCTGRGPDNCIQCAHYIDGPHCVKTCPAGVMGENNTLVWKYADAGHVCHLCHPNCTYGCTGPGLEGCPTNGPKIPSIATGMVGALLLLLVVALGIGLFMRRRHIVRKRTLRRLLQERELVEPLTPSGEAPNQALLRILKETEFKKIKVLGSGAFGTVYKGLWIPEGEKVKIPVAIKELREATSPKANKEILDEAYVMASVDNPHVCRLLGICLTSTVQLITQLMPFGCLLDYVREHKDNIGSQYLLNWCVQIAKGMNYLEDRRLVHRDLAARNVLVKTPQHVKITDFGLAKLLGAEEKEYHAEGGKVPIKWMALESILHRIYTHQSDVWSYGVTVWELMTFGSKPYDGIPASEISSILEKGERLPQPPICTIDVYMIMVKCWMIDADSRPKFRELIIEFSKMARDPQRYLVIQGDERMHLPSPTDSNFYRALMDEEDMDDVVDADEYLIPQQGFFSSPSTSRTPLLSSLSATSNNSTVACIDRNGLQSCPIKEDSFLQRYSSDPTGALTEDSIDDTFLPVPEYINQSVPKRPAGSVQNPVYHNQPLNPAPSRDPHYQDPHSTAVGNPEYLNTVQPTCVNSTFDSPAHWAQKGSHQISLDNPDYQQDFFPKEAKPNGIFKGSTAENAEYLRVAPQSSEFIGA
T1 sequence (P04626 whole entry): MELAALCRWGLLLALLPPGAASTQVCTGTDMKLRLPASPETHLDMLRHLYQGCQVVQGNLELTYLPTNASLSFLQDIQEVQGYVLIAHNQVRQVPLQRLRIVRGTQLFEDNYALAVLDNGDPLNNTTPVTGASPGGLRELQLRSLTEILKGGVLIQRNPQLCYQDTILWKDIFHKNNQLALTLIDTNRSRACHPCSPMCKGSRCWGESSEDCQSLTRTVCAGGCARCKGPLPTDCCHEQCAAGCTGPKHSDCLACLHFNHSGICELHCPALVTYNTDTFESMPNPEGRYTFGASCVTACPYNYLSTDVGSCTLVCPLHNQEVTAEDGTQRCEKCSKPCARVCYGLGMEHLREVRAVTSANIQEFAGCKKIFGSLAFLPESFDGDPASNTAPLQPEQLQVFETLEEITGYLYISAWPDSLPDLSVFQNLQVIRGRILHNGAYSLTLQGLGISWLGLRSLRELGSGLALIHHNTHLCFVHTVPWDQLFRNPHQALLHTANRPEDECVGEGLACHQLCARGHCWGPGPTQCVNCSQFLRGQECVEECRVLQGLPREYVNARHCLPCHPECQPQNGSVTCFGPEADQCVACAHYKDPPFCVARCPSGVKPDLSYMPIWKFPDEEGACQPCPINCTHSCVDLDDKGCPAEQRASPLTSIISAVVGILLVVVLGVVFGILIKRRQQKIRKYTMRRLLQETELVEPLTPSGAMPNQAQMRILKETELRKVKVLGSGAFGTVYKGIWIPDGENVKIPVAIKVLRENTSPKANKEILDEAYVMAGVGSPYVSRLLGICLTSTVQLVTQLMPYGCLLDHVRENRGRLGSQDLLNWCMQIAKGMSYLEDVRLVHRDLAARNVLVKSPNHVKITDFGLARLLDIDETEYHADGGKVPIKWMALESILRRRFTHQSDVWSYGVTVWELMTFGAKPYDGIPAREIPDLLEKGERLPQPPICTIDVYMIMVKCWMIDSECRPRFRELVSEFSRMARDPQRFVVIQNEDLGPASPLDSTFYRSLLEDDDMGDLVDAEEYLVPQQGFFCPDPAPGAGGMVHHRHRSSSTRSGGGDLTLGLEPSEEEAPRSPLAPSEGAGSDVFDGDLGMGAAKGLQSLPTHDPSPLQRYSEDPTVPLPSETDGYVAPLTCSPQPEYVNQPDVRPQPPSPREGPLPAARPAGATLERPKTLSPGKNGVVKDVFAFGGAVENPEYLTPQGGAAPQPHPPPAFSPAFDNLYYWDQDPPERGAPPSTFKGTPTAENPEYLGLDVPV
Chain of Proto-oncogene tyrosine-protein kinase Src (P12931 2-536 limits assumed): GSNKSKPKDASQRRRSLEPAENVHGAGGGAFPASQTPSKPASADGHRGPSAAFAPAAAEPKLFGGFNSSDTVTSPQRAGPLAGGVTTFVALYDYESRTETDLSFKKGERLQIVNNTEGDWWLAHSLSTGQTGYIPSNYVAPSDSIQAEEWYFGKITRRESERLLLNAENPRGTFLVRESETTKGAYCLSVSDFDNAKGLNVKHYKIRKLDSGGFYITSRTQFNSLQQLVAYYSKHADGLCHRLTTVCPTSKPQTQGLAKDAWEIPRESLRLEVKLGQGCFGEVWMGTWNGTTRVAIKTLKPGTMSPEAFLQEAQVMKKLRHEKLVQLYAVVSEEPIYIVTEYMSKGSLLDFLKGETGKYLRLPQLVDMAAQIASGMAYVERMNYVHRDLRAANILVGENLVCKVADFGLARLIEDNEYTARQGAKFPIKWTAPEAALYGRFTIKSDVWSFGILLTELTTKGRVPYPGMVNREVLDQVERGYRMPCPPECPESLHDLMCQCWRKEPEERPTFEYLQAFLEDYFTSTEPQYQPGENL
Chain of Vascular endothelial growth factor receptor 2 (P35968 whole entry): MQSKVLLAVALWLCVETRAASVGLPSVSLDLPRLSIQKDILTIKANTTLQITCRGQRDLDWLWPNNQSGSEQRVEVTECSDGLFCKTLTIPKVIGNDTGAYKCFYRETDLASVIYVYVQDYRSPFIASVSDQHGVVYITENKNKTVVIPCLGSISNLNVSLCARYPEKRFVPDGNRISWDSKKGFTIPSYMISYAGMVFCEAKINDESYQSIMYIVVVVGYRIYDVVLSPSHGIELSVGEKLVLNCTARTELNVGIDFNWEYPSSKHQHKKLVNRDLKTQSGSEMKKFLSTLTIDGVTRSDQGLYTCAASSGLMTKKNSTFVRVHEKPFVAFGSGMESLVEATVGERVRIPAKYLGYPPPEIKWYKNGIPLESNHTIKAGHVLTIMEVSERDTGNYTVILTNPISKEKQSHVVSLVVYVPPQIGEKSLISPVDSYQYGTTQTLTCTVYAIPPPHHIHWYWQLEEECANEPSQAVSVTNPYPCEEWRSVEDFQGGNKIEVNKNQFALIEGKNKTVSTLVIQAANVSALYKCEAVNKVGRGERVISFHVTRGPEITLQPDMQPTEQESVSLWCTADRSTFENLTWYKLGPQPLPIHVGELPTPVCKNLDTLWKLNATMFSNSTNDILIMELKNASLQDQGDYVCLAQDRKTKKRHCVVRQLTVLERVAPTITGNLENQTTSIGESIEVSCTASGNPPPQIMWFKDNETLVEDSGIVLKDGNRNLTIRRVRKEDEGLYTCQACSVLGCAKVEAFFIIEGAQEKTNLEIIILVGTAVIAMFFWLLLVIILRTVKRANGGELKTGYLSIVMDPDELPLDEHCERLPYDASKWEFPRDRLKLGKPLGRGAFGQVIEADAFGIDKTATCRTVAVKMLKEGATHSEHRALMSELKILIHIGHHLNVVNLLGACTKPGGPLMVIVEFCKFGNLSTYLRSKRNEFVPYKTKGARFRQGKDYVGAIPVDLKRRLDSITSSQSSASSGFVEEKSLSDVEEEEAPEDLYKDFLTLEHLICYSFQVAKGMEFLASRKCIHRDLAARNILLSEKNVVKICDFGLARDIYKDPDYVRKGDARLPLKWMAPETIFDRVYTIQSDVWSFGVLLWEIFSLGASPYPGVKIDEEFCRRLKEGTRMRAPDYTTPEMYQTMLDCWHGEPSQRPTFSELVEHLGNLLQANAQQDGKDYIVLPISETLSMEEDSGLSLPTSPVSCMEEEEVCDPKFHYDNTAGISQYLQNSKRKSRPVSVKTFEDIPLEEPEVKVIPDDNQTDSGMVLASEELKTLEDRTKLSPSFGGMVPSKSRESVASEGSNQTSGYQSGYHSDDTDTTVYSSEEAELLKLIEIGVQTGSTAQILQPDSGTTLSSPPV

Compound: C[C@@H](CN(C)C(=O)CO)Oc1cccc2ncnc(Nc3ccc(OCc4ccccn4)c(Cl)c3)c12
IC50 [1]: 191 nM | IC50 [2]: 291 nM | logD [3]: 3 | IC50 [4]: 22 nM

Compound: O=C(CO)N1CCC[C@H]1COc1cccc2ncnc(Nc3ccc(OCc4ccccn4)c(Cl)c3)c12
IC50 [1]: 327 nM | IC50 [2]: 259 nM | logD [3]: 3 | IC50 [4]: 2 nM

Compound: CN(CCOc1cccc2ncnc(Nc3ccc(OCc4ccccn4)c(Cl)c3)c12)C(=O)CO
AUC (Mus musculus [5]): 0.02 µM·h | IC50 [6]: 130 nM | inhibition in vivo at 50 mg/kg (Mus musculus [7]): 70% | IC50 [8]: > 1000 nM | AUC (Mus musculus [9]): 0.89 µM·h | concentration at 2 h [10]: 0.35 µM | IC50 [11]: > 1000 nM | concentration at 4 h [12]: 13.8 µM | Vd [13]: 1 L/kg | Activity (Mus musculus [14]): inactive | Vd [15]: 0.7 L/kg | concentration at 6 h [16]: 6.3 µM | IC50 [1]: 35 nM | Activity (BT474C [17]): Active | AUC (Canis familiaris [18]): 32 µM·h | bioavailability [19]: 32% | IC50 [2]: 43 nM | clearance [20]: 10 mL/min/kg | concentration at 24 h [21]: 0.007 µM | F (Mus musculus [22]): 4% | Activity (BT474C [23]): Active | Activity (LoVo [24]): inactive | AUC(0-t) at 24 h [25]: 5.5 µM·h | IC50 (KB [26]): 621 nM | F (Canis familiaris [27]): 51% | Activity (Rattus norvegicus): inactive | IC50 (KB [28]): 8140 nM | logD [3]: 3 | IC50 [4]: 4 nM | concentration at 2 h [29]: 16.5 µM | Activity (LoVo [30]): inactive | concentration at 16 h [31]: 0.026 µM | Vd [32]: 0.9 L/kg | inhibition in vivo at 50 mg/kg (Mus musculus [33]): 70% | AUC [34]: 99 µM·h | Phospholipidosis (Phospholipidosis): Not Active

Compound: C[C@@H](COc1cccc2ncnc(Nc3ccc(OCc4ccccn4)c(Cl)c3)c12)N(C)C(=O)CO
IC50 [1]: 2580 nM | IC50 [2]: 131 nM | logD [3]: 3 | IC50 [4]: 19 nM

Compound: O=C(CO)N1CCC[C@@H]1COc1cccc2ncnc(Nc3ccc(OCc4ccccn4)c(Cl)c3)c12
IC50 [1]: 97 nM | IC50 [2]: 147 nM | logD [3]: 3 | IC50 [4]: < 2 nM

The next compounds have a lower IC50 [1] than those just listed; values first:

IC50 [1]: 2 nM | IC50 [2]: 11 nM | IC50 (KB [26]): 141 nM | IC50 (KB [28]): 6940 nM | logD [3]: 3 | IC50 [4]: < 2 nM
Compound: C[C@H](CN(C)C(=O)CO)Oc1cccc2ncnc(Nc3ccc(OCc4ccccn4)c(Cl)c3)c12
IC50 [6]: 34 nM

IC50 [1]: 3 nM | IC50 [2]: 11 nM | logD [3]: 3 | IC50 [4]: < 2 nM
Compound: C[C@H](COc1cccc2ncnc(Nc3ccc(OCc4ccccn4)c(Cl)c3)c12)N(C)C(=O)CO
